The test system of assay [1] is MCF7. As to the kind of experiment: Antiproliferative activity against human MCF7 cells assessed as cell viability after 48 hrs MTT assay. The note with it: MCF7, 48 h. The format is functional, cell-based. In a few lines:
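MTT:medium (1:9) added 4 h at 37°C, formazan dissolved in DMSO, absorbance 570 nm. DMSO solvent control; triplicate; IC50 = concentration inhibiting 50% of viability.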

Assay [2] addresses T1, Proteasome Macropain subunit MB1 (Homo sapiens) (UniProt P28074).
T1 sequence (whole entry): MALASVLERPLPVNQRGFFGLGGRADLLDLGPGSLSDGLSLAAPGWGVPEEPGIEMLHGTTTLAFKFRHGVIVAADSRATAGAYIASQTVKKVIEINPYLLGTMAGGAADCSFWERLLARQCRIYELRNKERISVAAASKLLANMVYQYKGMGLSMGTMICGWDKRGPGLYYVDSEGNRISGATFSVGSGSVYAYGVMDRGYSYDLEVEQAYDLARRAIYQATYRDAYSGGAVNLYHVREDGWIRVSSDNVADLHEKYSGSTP
As to the kind of experiment: Inhibition of chymotrypsin-like activity 20S proteasome beta subunit 5 of human MCF7 cells using fluorogenic substrate Suc-LLVY-AMC at 10 uM after 1 hr by fluorescence analysis relative to control. The class given is cell-based. The procedure, abridged: (§1)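 Screen at 10 µM: MCF-7 lysates (sucrose/HEPES/MgCl2/EDTA buffer, 1 mM DTT) preincubated 10 min in 225 mM Tris pH 7.8, 7.5 mM MgOAc, 7.5 mM MgCl2, 45 mM KCl, 1 mM DTT; compound 1 h at 37 °C, then substrate 1 h at 37 °C; AMC release ex 360/em 460 nm versus DMSO; MG-132 positive control.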

In assay [3] the target is T2, Proteasome component C5 (Homo sapiens) (UniProt P20618).
T2 sequence (whole entry): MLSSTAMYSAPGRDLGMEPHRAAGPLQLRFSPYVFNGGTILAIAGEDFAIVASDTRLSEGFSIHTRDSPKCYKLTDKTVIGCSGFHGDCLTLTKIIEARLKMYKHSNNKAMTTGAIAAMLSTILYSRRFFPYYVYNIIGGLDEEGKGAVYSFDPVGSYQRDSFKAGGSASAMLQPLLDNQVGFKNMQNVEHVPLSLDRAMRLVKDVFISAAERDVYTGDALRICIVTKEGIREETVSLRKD
As to the kind of experiment: Inhibition of caspase-like activity 20S proteasome beta subunit 1 of human MCF7 cells using fluorogenic substrate Z-LLE-AMC at 10 uM after 1 hr by fluorescence analysis relative to control. The class given is cell-based. The procedure, abridged:
as §1

Assay [4] addresses Proteasome Macropain subunit (Homo sapiens) (UniProt P49721). As to the kind of experiment: Inhibition of trypsin-like activity 20S proteasome beta subunit 2 of human MCF7 cells using fluorogenic substrate Boc-LRR-AMC at 10 uM after 1 hr by fluorescence analysis relative to control. The format is cell-based. In a few lines: as §1
Assay [5] has as its target T3, Proteasome Macropain subunit MB1 (Homo sapiens, UniProt P28074).
T3 sequence (P28074 whole entry): T1 sequence (whole entry)
As to the kind of experiment: Inhibition of chymotrypsin-like activity 20S proteasome beta subunit 5 of human MCF7 cells using fluorogenic substrate Suc-LLVY-AMC after 1 hr by fluorescence analysis. The format is cell-based. The procedure, abridged:
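For IC50, intact MCF-7 cells treated 12 h with compounds, then lysed (sucrose/HEPES/MgCl2/EDTA, 1 mM DTT); extracts in Tris pH 7.8/MgOAc/MgCl2/KCl/DTT mix with substrate 1 h at 37 °C; AMC fluorescence ex 360/em 460 nm, normalized to BCA total protein; DMSO solvent and MG-132 positive controls.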

In assay [6] the test system is MCF7. As to the kind of experiment: Effect on 20S proteasome beta subunit 5 expression in human MCF7 cells at IC50 after 12 hrs by Western blot analysis. The class given is functional, cell-based.
Assay [7] deals with MCF7. The experiment in a line: Increase in K48-linked polyubiquitinated protein expression in human MCF7 cells at IC50 after 12 hrs by Western blot analysis. The format is functional, cell-based. For orientation: Immunoblotting shows a protein as a band on a membrane.

The text below walks through data of ChEMBL document CHEMBL4706614, “Design, synthesis and biological evaluation of novel naphthoquinone-4-aminobenzensulfonamide/carboxamide derivatives as proteasome inhibitors” (Eur J Med Chem, 2021).

The source made the active and inactive calls. No cut-off for these calls is given here.

Proteasome Macropain subunit (Homo sapiens), sequence (P49721 whole entry): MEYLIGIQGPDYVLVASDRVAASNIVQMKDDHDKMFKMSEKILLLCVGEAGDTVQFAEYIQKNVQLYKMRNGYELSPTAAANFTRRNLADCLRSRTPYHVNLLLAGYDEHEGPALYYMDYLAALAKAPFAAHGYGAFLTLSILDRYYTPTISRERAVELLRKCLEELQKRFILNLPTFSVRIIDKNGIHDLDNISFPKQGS

With `O=C1C(Cl)=C(Nc2ccc(S(=O)(=O)Nc3ccc(Cl)cn3)cc2)C(=O)c2ccccc21`, the IC50 in the assay with MCF7 [1] stood at 4.43 µM; in assay [5] it was 9.9 µM. For the same compound, the inhibition in assay [2] turned out to be 42.3%; in assay [3] it was 28.9%; in assay [4], 35%. Moreover, the result with MCF7 [6] was inactive. In addition, the outcome in the assay on MCF7 [7] was Active.
With `O=C(Nc1ccc([N+](=O)[O-])cc1)c1ccc(NC2=C(Cl)C(=O)c3ccccc3C2=O)cc1`, the IC50 is 16.1 µM in the assay on MCF7 [1] and 33.1 µM in assay [5]. Moreover, the inhibition in assay [2] came to 35.3%; in assay [3] it was 22.8%; in assay [4], 30.5%.
`O=C1C(Cl)=C(Nc2ccc(S(=O)(=O)Nc3ccccn3)cc2)C(=O)c2ccccc21`: the IC50 was found to be 1.96 µM in the assay with MCF7 [1] and 12.5 µM in assay [5]. Also, the results for the inhibition in assay [2], in assay [3] and in assay [4] were 36.8%, 18.8% and 29.6%, respectively. In the assay on MCF7 [6], the result was inactive. For the same compound, the outcome in the assay with MCF7 [7] was Active.

One may read the IC50 as the concentration needed to halve the response being measured. In general, inhibition refers to the relative decrease from the control value, in per cent.
